Measured values: ChEMBL document CHEMBL1142695, “Discovery of functionally selective 7,8,9,10-tetrahydro-7,10-ethano-1,2,4-triazolo[3,4-a]phthalazines as GABA A receptor agonists at the alpha3 subunit” (J Med Chem, 2005)

Tests used:
Type in all cases: cell-based
[1] = target: T1, GABA-A receptor; alpha-2/beta-3/gamma-2 (Homo sapiens, UniProt P18507+P28472+P47869); assay: Inhibition of [3H]Ro-151788 binding to recombinant human gamma-aminobutyric acid A receptor alpha-2-beta-3-gamma-2 subtype expressed in L (tk-) cells
T1 sequence (P18507 whole entry): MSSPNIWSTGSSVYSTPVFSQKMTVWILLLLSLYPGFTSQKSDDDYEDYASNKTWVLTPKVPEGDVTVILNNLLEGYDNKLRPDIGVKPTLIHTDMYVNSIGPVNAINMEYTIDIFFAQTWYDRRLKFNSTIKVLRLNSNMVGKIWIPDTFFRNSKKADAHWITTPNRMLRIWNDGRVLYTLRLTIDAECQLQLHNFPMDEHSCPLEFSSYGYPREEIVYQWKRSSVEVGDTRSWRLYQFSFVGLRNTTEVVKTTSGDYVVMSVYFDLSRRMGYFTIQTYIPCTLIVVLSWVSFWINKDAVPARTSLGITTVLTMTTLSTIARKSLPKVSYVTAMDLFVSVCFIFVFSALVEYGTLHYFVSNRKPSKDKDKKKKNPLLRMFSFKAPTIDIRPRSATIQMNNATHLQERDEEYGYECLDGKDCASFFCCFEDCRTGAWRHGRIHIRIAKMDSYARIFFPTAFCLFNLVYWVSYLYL
T1 sequence (P28472 whole entry): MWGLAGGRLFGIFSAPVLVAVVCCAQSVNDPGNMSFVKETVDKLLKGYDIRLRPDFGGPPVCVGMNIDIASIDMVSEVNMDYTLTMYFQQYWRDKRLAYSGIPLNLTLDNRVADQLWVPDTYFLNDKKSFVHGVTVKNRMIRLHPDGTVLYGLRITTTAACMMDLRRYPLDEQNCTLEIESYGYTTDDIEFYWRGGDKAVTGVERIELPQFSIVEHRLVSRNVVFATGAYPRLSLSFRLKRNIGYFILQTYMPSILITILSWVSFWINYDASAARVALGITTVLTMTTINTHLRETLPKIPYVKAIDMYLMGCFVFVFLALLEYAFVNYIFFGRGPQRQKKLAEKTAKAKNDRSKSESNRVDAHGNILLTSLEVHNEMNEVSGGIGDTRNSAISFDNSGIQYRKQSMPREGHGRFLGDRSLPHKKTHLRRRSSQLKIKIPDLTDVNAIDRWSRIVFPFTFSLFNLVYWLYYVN
T1 sequence (P47869 whole entry): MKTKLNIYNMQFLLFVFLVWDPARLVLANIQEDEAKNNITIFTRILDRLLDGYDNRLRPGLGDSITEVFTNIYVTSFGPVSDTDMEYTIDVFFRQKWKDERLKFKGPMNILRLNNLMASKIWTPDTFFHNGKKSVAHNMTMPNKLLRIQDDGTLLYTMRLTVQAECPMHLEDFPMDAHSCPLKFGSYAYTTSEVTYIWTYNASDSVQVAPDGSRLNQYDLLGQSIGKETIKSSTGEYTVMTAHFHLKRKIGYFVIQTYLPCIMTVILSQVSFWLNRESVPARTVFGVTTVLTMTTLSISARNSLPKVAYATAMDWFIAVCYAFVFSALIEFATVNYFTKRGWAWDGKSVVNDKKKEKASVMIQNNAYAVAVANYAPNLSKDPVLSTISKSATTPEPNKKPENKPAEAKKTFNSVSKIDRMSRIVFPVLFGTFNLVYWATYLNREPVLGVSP

[2] = target: T2, GABA-A receptor; alpha-1/beta-3/gamma-2 (Homo sapiens, UniProt P14867+P18507+P28472); assay: Inhibition of [3H]Ro-151788 binding to recombinant human gamma-aminobutyric-acid A receptor alpha-1-beta-3-gamma-2 subtype expressed in L (tk-) cells
T2 sequence (P14867 whole entry): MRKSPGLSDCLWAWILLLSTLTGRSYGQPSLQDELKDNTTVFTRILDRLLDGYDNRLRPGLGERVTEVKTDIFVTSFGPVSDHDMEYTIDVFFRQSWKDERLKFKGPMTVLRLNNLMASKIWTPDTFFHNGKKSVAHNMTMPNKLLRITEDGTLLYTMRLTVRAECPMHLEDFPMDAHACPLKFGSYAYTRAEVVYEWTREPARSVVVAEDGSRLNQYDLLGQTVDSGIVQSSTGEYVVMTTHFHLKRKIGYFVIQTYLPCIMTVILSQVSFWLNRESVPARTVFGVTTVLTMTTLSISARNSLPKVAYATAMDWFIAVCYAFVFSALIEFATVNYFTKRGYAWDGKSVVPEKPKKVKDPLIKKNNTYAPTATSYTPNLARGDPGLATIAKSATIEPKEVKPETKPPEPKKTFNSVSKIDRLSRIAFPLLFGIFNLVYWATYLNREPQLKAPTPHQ
T2 sequence (P18507 whole entry): T1 sequence (P18507 whole entry)
T2 sequence (P28472 whole entry): T1 sequence (P28472 whole entry)

[3] = target: T3, GABA-A receptor; alpha-3/beta-3/gamma-2 (Homo sapiens, UniProt P18507+P28472+P34903); assay: Inhibition of [3H]Ro-151788 binding to recombinant human gamma-aminobutyric-acid A receptor alpha-3-beta-3-gamma-2 subtype expressed in L (tk-) cells
T3 sequence (P18507 whole entry): T1 sequence (P18507 whole entry)
T3 sequence (P28472 whole entry): T1 sequence (P28472 whole entry)
T3 sequence (P34903 whole entry): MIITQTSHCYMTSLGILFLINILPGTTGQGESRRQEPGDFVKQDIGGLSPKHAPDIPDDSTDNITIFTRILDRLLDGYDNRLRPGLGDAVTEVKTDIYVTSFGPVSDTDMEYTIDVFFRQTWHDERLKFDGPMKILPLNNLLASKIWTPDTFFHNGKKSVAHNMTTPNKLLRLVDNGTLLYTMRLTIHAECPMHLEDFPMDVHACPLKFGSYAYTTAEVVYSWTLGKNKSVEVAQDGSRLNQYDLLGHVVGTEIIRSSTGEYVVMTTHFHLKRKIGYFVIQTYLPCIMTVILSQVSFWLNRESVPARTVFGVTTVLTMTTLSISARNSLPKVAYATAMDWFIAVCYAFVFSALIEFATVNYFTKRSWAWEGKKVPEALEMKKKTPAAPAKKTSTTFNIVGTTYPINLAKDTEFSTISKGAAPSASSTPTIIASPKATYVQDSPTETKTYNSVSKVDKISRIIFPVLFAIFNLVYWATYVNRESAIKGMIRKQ

[4] = target: T4, GABA-A receptor; alpha-5/beta-3/gamma-2 (Homo sapiens, UniProt P18507+P28472+P31644); assay: Inhibition of [3H]Ro-151788 binding to recombinant human gamma-aminobutyric-acid A receptor alpha-5-beta-3-gamma-2 subtype expressed in L (tk-) cells
T4 sequence (P18507 whole entry): T1 sequence (P18507 whole entry)
T4 sequence (P28472 whole entry): T1 sequence (P28472 whole entry)
T4 sequence (P31644 whole entry): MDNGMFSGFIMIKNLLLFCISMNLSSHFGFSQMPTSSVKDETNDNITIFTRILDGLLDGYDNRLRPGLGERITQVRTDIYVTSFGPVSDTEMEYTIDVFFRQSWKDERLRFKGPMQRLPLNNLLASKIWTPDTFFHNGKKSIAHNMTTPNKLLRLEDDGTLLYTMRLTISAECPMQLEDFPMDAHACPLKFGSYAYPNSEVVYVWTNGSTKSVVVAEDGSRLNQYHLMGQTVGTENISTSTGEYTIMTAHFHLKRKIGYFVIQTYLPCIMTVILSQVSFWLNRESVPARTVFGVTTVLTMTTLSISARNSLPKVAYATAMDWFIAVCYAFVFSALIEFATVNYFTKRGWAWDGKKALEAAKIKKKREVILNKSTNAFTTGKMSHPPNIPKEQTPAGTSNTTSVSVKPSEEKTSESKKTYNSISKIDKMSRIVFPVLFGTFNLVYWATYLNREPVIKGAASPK

[5] = target: GABA-A receptor; alpha-3/beta-3/gamma-2 (Homo sapiens) (UniProt P18507+P28472+P34903); assay: Efficacy was measured as modulation of the current in response to GABA at hGABA alpha-3-beta-3-gamma-2 receptor expressed in Xenopus oocytes; details: Oocyte
Method in brief: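 Two-electrode voltage clamp on Xenopus oocytes expressing each receptor combination. […] Value is percent increase or decrease of the EC20 GABA current.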

| SMILES | Ki [1] | Ki [2] | Ki [3] | Ki [4] | Efficacy [5] |
| --- | --- | --- | --- | --- | --- |
| Cc1ccc(COc2nn3c(-c4ccccc4)nnc3c3c2C2CCC3CC2)nn1 | 22 nM | 50 nM | 10 nM | 2.1 nM | 31% |
| Cc1c[nH]c(COc2nn3c(-c4ccccc4)nnc3c3c2C2CCC3CC2)n1 | 15 nM | 85 nM | 7.8 nM | 0.9 nM | 28% |
| c1ccc(-c2nnc3c4c(c(OCCc5ccccn5)nn23)C2CCC4CC2)cc1 | 270 nM | 480 nM | 200 nM | 44 nM |  |
| Cc1nnc2ccc(-c3cccc(C(F)(F)F)c3)nn12 [CI-218872] | 720 nM | 66 nM | 850 nM | 460 nM |  |
| Cc1noc(COc2nn3c(-c4ccccc4)nnc3c3c2C2CCC3CC2)n1 | 250 nM | 290 nM | 51 nM | 12 nM |  |
| c1ccc(-c2nnc3c4c(c(OCc5ccc6ccccc6n5)nn23)C2CCC4CC2)cc1 | 200 nM | 480 nM | 77 nM | 9.5 nM |  |
| CSOc1ccc(COc2nn3c(-c4ccccc4)nnc3c3c2C2CCC3CC2)cc1 | 41 nM | 96 nM | 31 nM | 7.6 nM |  |
| Fc1ccccc1-c1nnc2c3c(c(OCc4ccccn4)nn12)C1CCC3CC1 | 16 nM | 28 nM | 6.1 nM | 0.54 nM |  |
| c1ccc(-c2nnc3c4c(c(OCc5ncccn5)nn23)C2CCC4CC2)cc1 | 68 nM | 87 nM | 33 nM | 9.2 nM |  |
| c1ccc(-c2nnc3c4c(c(OCc5ccc6c(c5)OCO6)nn23)C2CCC4CC2)cc1 | > 500 nM | > 500 nM | > 500 nM | > 500 nM |  |
| Cc1cccc(CCCOc2nn3c(-c4ccccc4)nnc3c3c2C2CCC3CC2)n1 | 190 nM | 75 nM | 240 nM | 30 nM |  |
| COC(=O)c1cccnc1COc1nn2c(-c3ccccc3)nnc2c2c1C1CCC2CC1 | 30 nM |  | 7.1 nM | 2.5 nM | 29% |
| Cc1cccc(COc2nn3c(-c4ccccc4)nnc3c3c2C2CCC3CC2)n1 | 36 nM | 160 nM | 20 nM | 2.6 nM |  |
| OCC1CCC(COc2nn3c(-c4ccccc4)nnc3c3c2C2CCC3CC2)CC1 (trans isomer) | 77 nM | 150 nM | 57 nM | 41 nM |  |
| N#Cc1ccc(COc2nn3c(-c4ccccc4)nnc3c3c2C2CCC3CC2)cc1 | 110 nM | 310 nM | 70 nM | 9.4 nM |  |
| c1ccc(COc2nn3c(C4CC4)nnc3c3c2C2CCC3CC2)nc1 | 24 nM | 130 nM | 18 nM | 1.8 nM |  |
| Cc1csc(-c2nnc3c4c(c(OCc5ccccn5)nn23)C2CCC4CC2)n1 | 140 nM | > 1000 nM | 100 nM | 26 nM |  |
| OCc1cccc(COc2nn3c(-c4ccccc4)nnc3c3c2C2CCC3CC2)c1 | 110 nM | 490 nM | 43 nM | 11 nM |  |
| O=C1CCC(COc2nn3c(-c4ccccc4)nnc3c3c2C2CCC3CC2)N1 (centres undefined) | 480 nM | 730 nM | 260 nM | 59 nM |  |
| c1ccc(-c2nnc3c4c(c(OCc5cccs5)nn23)C2CCC4CC2)cc1 | > 500 nM | > 500 nM | > 500 nM | > 500 nM |  |
| c1ccc(COc2nn3c(-c4ccsc4)nnc3c3c2C2CCC3CC2)nc1 | 52 nM | 130 nM | 38 nM | 4.4 nM |  |
| CN(C)C(=O)COc1nn2c(-c3ccccc3)nnc2c2c1C1CCC2CC1 | 160 nM | 220 nM | 89 nM | 10 nM |  |
| c1ccc(-c2nnc3c4c(c(OCc5nc[nH]n5)nn23)C2CCC4CC2)cc1 |  |  |  |  | 49% |
| Oc1cccnc1COc1nn2c(-c3ccccc3)nnc2c2c1C1CCC2CC1 | 470 nM | 270 nM | 180 nM | 34 nM |  |
| OCC1CCC(COc2nn3c(-c4ccccc4)nnc3c3c2C2CCC3CC2)CC1 (stereo in doubt) | > 1000 nM | > 1000 nM | > 1000 nM | 88 nM |  |
| c1ccc(COc2nn3c(N4CCOCC4)nnc3c3c2C2CCC3CC2)nc1 | > 1000 nM | > 1000 nM | > 1000 nM | > 1000 nM |  |
| c1ccc(-c2nnc3c4c(c(OCc5nnc[nH]5)nn23)C2CCC4CC2)cc1 | 25 nM | 43 nM | 19 nM | 2.8 nM |  |
| Cn1nnnc1COc1nn2c(-c3ccccc3)nnc2c2c1C1CCC2CC1 | 59 nM | 78 nM | 21 nM | 4.4 nM |  |
| Cc1nc(COc2nn3c(-c4ccccc4)nnc3c3c2C2CCC3CC2)no1 | 110 nM | 140 nM | 66 nM | 16 nM |  |
| c1ccc(-c2nnc3c4c(c(OCc5ccco5)nn23)C2CCC4CC2)cc1 | > 500 nM | > 500 nM | > 500 nM | > 500 nM |  |
